Series [1] is described as follows: Cytotoxicity against human SU86 cells co-cultured with human mesothelial cells at 10 uM after 4 hrs by firefly luciferase assay relative to control. In kind it is functional. In outline:
(§1)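 Co-culture of luciferase-transduced cancer cells (puromycin/G418-selected retroviral pLuc) with confluent human mesothelial monolayers. Suspended cancer cells plus 10 µM compound (final) or DMSO were overlaid for 4 h. Non-adherent cells were washed off and surviving adherent cells quantified by firefly luciferase luminescence. Efficacy = treated/DMSO luminescence ratio; mean±SEM, n=3.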

Series [2] is described as follows: Cytotoxicity against human SKOV3 cells co-cultured with human mesothelial cells after 4 hrs by firefly luciferase assay relative to control. The note with it: SK-OV-3, 4 h. The class given is functional, cell-based. In short, it runs like this: (§2)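 Luciferase-expressing cancer cells in suspension were treated with a series of compound concentrations or DMSO, overlaid on confluent human mesothelial monolayers for 4 h, and washed to remove non-adherent cells. Surviving adherent cells were read by luciferase luminescence relative to vehicle, and EC50 was derived from the concentration series.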

The test system of series [3] is A2780. In words: Induction of apoptosis in human A2780 cells assessed as increased cellular levels of cleaved caspase 3 at 5 uM after 4 hrs by immunoblot analysis. In kind it is functional, cell-based. In short, it runs like this:
(§3)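 A2780 cells were suspended and allowed to adhere for 4 h with DMSO or test compound (5 µM in DMSO). Cells were collected and lysed, lysates normalised for total protein, and cleaved PARP and cleaved caspase 3 detected by immunoblot with actin as loading control. A sulfide analog served as negative control.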
For orientation: A western blot detects proteins with antibodies after separation by electrophoresis.

The subject of series [4] is A2780. Briefly: Induction of apoptosis in human A2780 cells assessed as increased cellular levels of cleaved PARP at 5 uM after 4 hrs by immunoblot analysis. The class given is functional, cell-based. In short, it runs like this: as §3
In series [5] the test system is Mus musculus. Briefly: Toxicity in athymic nu/nu mouse xenografted with human SKOV3 cells assessed as weight loss at 5 mg/kg, ip administered thrice a week for 14 days. In kind it is organism-based, SK-OV-3. Set-up: dose 5 mg/kg, route intraperitoneal. The note with it: in vivo, 336 h. A general note: Xenograft models place foreign cells or tissue in a host animal.

The subject of series [6] is A2780. Briefly: Cytotoxicity against human A2780 cells co-cultured with human mesothelial cells after 4 hrs by firefly luciferase assay relative to control. In kind it is functional, cell-based. The following applies: A2780, 4 h. In outline:
as §2

The nature of series [7]: Antitumor activity against human MIAPaCa2 cells xenografted in ip dosed Ncr-Nu/Nu mouse assessed as metastases administered on day 1, 3, 5, 7 and measured after 8 weeks by fluorescent imaging analysis (reference value: 40%). In kind it is functional, MIA PaCa-2. In short, it runs like this:
(§4)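 Orthotopic pancreatic model in male NCr-Nu/Nu nude mice, 6-8 wk old. 1×10⁶ RFP-expressing MiaPaCa-2 cells in soluble ECM were injected into the pancreatic tail. Tumour resected with distal pancreatectomy, with no residual disease confirmed by intraoperative RFP imaging. Compound or vehicle (4:1 PEG400:EtOH) given IP at surgery and on days 3, 5 and 7. Local and metastatic recurrence scored by fluorescent imaging after 8 weeks.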

A short description of series [8]: Cytotoxicity against human SKOV3 cells co-cultured with human mesothelial cells at 10 uM after 4 hrs by firefly luciferase assay relative to control. The class given is functional, SK-OV-3. In outline:
as §1

Series [9] in a line: Cytotoxicity against human BxPC3 cells co-cultured with human mesothelial cells at 10 uM after 4 hrs by firefly luciferase assay relative to control. In kind it is functional, BXPC-3. In outline:
as §1

In series [10] the test system is A2780. Briefly: Cytotoxicity against human A2780 cells co-cultured with human mesothelial cells at 10 uM after 4 hrs by firefly luciferase assay relative to control. The class given is functional. In outline: as §1
The nature of series [11]: Cytotoxicity against human SU86 cells co-cultured with human mesothelial cells after 4 hrs by firefly luciferase assay relative to control. The class given is functional, cell-based. In short, it runs like this: as §2
The test system of the next series is SK-OV-3. Briefly: Inhibition of peritoneal carcinomatosis of human SKOV3 cells in athymic nu/nu mouse at 5 mg/kg, ip administered thrice a week for 14 days by luciferase reporter assay relative to vehicle-treated control. In kind it is functional, organism-based. Set-up: dose 5 mg/kg. In short, it runs like this:
(§5)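 Athymic female nu/nu mice, 5 weeks old, received 5 mg/kg compound or vehicle (80% PEG400:20% ethanol) IP 4 h before IP injection of 1.5×10⁶ A2780-luc or 2×10⁶ SKOV3-luc cells, n=7 per arm. Dosing continued IP three times a week for 14 days. Tumour burden was imaged weekly by abdominal bioluminescence after IP D-luciferin/ketamine/xylazine; mean±SEM, unpaired t-test vs vehicle.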

The test system of series [12] is Mus musculus. Briefly: Toxicity in athymic nu/nu mouse xenografted with human A2780 cells assessed as weight loss at 5 mg/kg, ip administered thrice a week for 14 days. The class given is organism-based. Set-up: dose 5 mg/kg, route intraperitoneal. The note with it: in vivo, 336 h.
Series [13] in a line: Cytotoxicity against human BxPC3 cells co-cultured with human mesothelial cells after 4 hrs by firefly luciferase assay relative to control. In kind it is functional, cell-based. The following applies: BXPC-3, 4 h. In outline:
as §2

Series [14] can be described thus: Antimetastatic activity against human MIAPaCa2 cells xenografted in ip dosed Ncr-Nu/Nu mouse assessed as local recurrence administered on day 1, 3, 5, 7 and measured after 8 weeks by fluorescent imaging analysis (reference value: 60%). In kind it is functional, MIA PaCa-2. In outline: as §4
Series [15] is described as follows: Antimetastatic activity against human MIAPaCa2 cells xenografted in ip dosed Ncr-Nu/Nu mouse assessed as total recurrence administered on day 1, 3, 5, 7 and measured after 8 weeks by fluorescent imaging analysis (reference value: 67%). In kind it is functional, MIA PaCa-2. In short, it runs like this:
as §4

Series [16] relates to A2780. Briefly: Inhibition of peritoneal carcinomatosis of human A2780 cells in athymic nu/nu mouse at 5 mg/kg, ip administered thrice a week for 14 days by luciferase reporter assay relative to vehicle-treated control. The class given is functional, organism-based. Set-up: dose 5 mg/kg. In short, it runs like this: as §5
(Reporter assays use an easily measured gene product as a stand-in for the process of interest.)

The subject of series [17] is HT-29. In words: Reduction of cellular GSH level in human HT-29 cells after 24 hrs by […]. In kind it is functional, cell-based. In outline: (§6)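 Glutathione was measured with a commercial kit per the manufacturer's instructions, with TNB production rate proportional to GSH. Cell-free GSH was tested with compounds, and HT-29 luciferase cell lysates were assayed after compound exposure.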

The subject of series [18] is HT-29. Briefly: Cytotoxicity against human HT-29 cells co-cultured with human mesothelial cells at 50 to 200 uM preincubated for 24 hrs followed by co-culturing measured after 4 hrs by firefly luciferase assay relative to control. The class given is functional, cell-based. The note with it: in the assay text read “after 5 hrs” for “after 4 hrs”. In short, it runs like this: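 Luciferase-expressing HT-29 cells were pretreated 24 h with water or various BSO concentrations, trypsin-suspended, then overlaid on confluent human mesothelial monolayers with compound and BSO for 5 h. Non-adherent cells were washed off and survivors read by luciferase luminescence.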

The subject of series [19] is HT-29. In words: Reduction of cellular GSH level in human HT-29 cells incubated for 30 mins followed by co-culturing with human mesothelial cells measured after 5 hrs by […]. The class given is functional, cell-based.
Series [20] concerns HT-29. In words: Induction of apoptosis in human HT-29 cells at 10 uM incubated for 30 mins followed by coculturing with human mesothelial cells for 5 hrs by firefly luciferase assay in presence of NAC. The class given is functional, cell-based. In outline: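 Firefly luciferase-expressing HT-29 cells were incubated 30 min with compound plus vehicle (water) or 680 µM N-acetylcysteine, trypsin-suspended, and co-cultured 5 h on human mesothelial monolayers with compound and NAC. Surviving adherent cells were detected by luciferase luminescence; mean light output ±SEM.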

Series [21] deals with HT-29. In words: Induction of apoptosis in human HT-29 cells using compound pre-mixed with NAC. The class given is functional, cell-based.
A short description of series [22]: Glutathione reactivity assessed as reduction in detectable GSH level by Ellman's reagent-based assay. In outline: as §6

We go through 6 compounds from ChEMBL document CHEMBL3407346, “Design, synthesis, and biological evaluation of sulfonyl acrylonitriles as novel inhibitors of cancer metastasis and spread” (J Med Chem, 2015).

pEC50: −log10 of the molar value. The source made the active and inactive calls. The calls are words filed in the database; no cut-off is given here.

In general, pEC50 refers to the EC50 on a negative log10 scale, so that one unit is a factor of ten. Read a low pEC50 as a large EC50. Take `CC(C)(C(=O)NCc1ccccc1)c1ccc(S(=O)(=O)/C=C/C#N)cc1`: the Ratio is 0.21 in series [1], 0.52 in series [8], 0.16 in series [9] and 0.1 with A2780 [10]. Also, the pEC50 in [2] was 5.06; with A2780 [6] it was 5.52; in series [11], 5.13; in [13], 5.43. For the same compound, the result with A2780 [3] and in the series on A2780 [4] was Active. The Activity entry in the series with Mus musculus [5] is “Non-toxic”; in series [7] it was 6%; with Mus musculus [12] it was “Non-toxic”; in series [14], 6%; in series [15] it was 6%. The inhibition entry in the series with SK-OV-3 and in the series with A2780 [16] was “Active” in each case.

With `Cc1ccc2oc(C(C)(C)c3ccc(S(=O)(=O)/C=C/C#N)cc3)nc2c1`, the Ratio in series [1] was 0.2; in series [8], 0.17; in [9] it was 0.09; in the series on A2780 [10], 0.1. Further, the pEC50 in [2] is 5.25; with A2780 [6] it was 5.68; in series [11] it was 5.14; in [13], 5.46. The values for the Activity in series [7], in series [14] and in series [15] were 10%, 40% and 50%, respectively.

As to `CCCCS(=N)(=O)CC[C@H](N)C(=O)O` (some centres undefined), the result in the series on HT-29 [17] was Active. Further, in the series on HT-29 [18], the result was inactive.

Turning to `CC(C)(c1ccc(S(=O)(=O)/C=C/C#N)cc1)c1nnc(-c2ccccc2)o1`, the Ratio is reported as 0.45 in series [1], 0.25 in series [8], 0.24 in [9] and 0.06 in the series with A2780 [10]. In addition, the pEC50 was 5.24 in series [2], 5.59 with A2780 [6], 5.21 in series [11] and 5.51 in series [13]. The Activity came to 0% in series [7], 45% in series [14] and 45% in series [15].

With `CC(C)(C)c1ccc(S(=O)(=O)/C=C/C#N)cc1` [BAY-11-7085], the Ratio was 0.13 in series [1], 0.32 in series [8], 0.07 in [9] and 0.04 in the series on A2780 [10]. Also, the pEC50 in series [2] is 5.30; with A2780 [6] it was 5.59; in [11] it was 5.23; in [13], 5.46. The outcome (in the series on HT-29 [19]; with A2780 [3]; in the series with A2780 [4]; in series [22]) was Active. The Activity result was “Non-toxic” in the series with Mus musculus [5]; 31% in series [7]; “Non-toxic” in the series with Mus musculus [12]; 31% in [14]; 38% in [15]. The outcome in the series on HT-29 [20] and in the series on HT-29 [21] was inactive. Further, the inhibition result with SK-OV-3 and with A2780 [16] was “Active” in each case.

Consider `N#C/C=C/S(=O)(=O)c1ccc(C2(C(=O)NC3CCCCC3)CCC2)cc1`, for which the Ratio in series [1] is given as 0.32; in [8], 0.33; in [9], 0.18; in the series on A2780 [10], 0.09. Also, the pEC50 in series [2] is 5.13; with A2780 [6], 5.51; in series [11], 5.10; in [13], 5.44. Also, the outcome with A2780 [3] and in the series on A2780 [4] was Active. Moreover, the Activity entry in the series with Mus musculus [5] was “Non-toxic”; in series [7] it was 20%; in the series with Mus musculus [12], “Non-toxic”; in [14], 30%; in series [15] it was 40%. The inhibition entry with SK-OV-3 and in the series on A2780 [16] was “Active” throughout.
